ChEMBL document CHEMBL1137803, “A novel anti-HIV macrocyclic peptide from Palicourea condensata” (J Nat Prod, 2001)
Where a SMILES comes first, the peptide text is derived from it. Bridges are numbered along the chain shown (N, C = ends).

Legend:
[1] = test system: Human immunodeficiency virus 1; assay: Antiviral activity against HIV1 RF infected in human CEM-SS cells assessed as inhibition of virus induced cytopathic effect by XTT assay; type: functional, organism-based; conditions: Human immunodeficiency virus 1, RF
In short: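 HIV-1RF infection of CEM-SS, a human T-lymphoblastoid cell line, in vitro; inhibition of virus-induced cytopathic effects read out and reported as EC50 in µM.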

CEM-SS = assay: Cytotoxicity against human CEM-SS cells by XTT assay; type: cell-based

SMILES: CC[C@H](C)[C@@H]1NC(=O)[C@H](C(C)C)NC(=O)[C@H](CCCNC(=N)N)NC(=O)[C@@H]2CSSC[C@@H]3NC(=O)[C@H]([C@@H](C)O)NC(=O)[C@@H]4CSSC[C@H](NC(=O)[C@H](Cc5ccccc5)NC(=O)[C@H]([C@@H](C)O)NC(=O)[C@@H]5CCCN5C(=O)[C@H](CC(=O)O)NC(=O)CNC(=O)[C@H](CC(N)=O)NC(=O)[C@H](CCCNC(=N)N)NC(=O)[C@H](CCCCN)NC(=O)[C@H](CSSC[C@H](NC(=O)[C@H](C(C)C)NC(=O)[C@@H]5CCCN5C1=O)C(=O)N[C@@H]([C@@H](C)O)C(=O)N[C@@H](Cc1ccc(O)cc1)C(=O)N[C@@H](CO)C(=O)N[C@@H](C)C(=O)N[C@@H](C)C(=O)N[C@@H](CC(C)C)C(=O)NCC(=O)N4)NC(=O)[C@H](CC(C)C)NC(=O)CNC(=O)[C@H](CC(=O)O)NC(=O)[C@H](CO)NC(=O)[C@H](CCCNC(=N)N)NC(=O)[C@H](CC(=O)O)NC(=O)[C@H](CC(=O)O)NC3=O)C(=O)NCC(=O)N[C@@H](CCC(=O)O)C(=O)N[C@@H]([C@@H](C)O)C(=O)N2 [PALICOUREIN] (cyclo(AALGCTCDDRSDGLCKRNGDPTFCGETCRVIPVCTYS); disulfide 5-24, 7-28, 15-34)
- EC50 [1]: 100 nM
- IC50 (CEM-SS): 1500 nM
